Here are results for 10 molecules from ChEMBL document CHEMBL4665790, “Photohormones Enable Optical Control of the Peroxisome Proliferator-Activated Receptor γ (PPARγ)” (J Med Chem, 2020).

By pKd is commonly meant the Kd on a negative log10 scale, so that one unit is a factor of ten. The term pEC50 denotes −log10 of the EC50, conventionally taken in molar units. High values mean a low EC50, low ones a high EC50.

pEC50, pKd: −log10 of the molar value. Activity calls are given as the source filed them. No cut-off for these calls is given here.

Assay [1] has as its target T1, Peroxisome proliferator-activated receptor gamma (Homo sapiens, UniProt P37231).
T1 sequence (P37231 whole entry): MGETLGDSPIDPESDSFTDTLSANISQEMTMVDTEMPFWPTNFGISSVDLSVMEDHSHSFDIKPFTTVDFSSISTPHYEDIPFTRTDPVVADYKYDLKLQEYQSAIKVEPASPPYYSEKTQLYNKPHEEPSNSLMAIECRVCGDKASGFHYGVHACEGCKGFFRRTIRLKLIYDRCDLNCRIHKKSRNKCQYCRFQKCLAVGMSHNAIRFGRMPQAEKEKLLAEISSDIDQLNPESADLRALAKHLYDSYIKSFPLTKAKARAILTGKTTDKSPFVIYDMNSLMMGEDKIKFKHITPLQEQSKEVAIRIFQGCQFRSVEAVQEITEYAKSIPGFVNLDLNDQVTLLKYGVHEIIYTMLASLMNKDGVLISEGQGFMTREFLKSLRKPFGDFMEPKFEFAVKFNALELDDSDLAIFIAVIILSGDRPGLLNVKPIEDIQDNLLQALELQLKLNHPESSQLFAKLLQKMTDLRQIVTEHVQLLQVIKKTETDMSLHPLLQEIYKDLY
Kind of assay: (§1) Binding affinity to recombinant PPARy LBD (unknown origin) expressed in Escherichia coli BL21 DE3 using pre-irradiated compound by ITC assay. An outline of the steps: (§2)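 ITC at 25 °C: 300 µM compound, pre-irradiated 5 min at 365 nm, titrated into 64 µM His-tag-cleaved PPARγ LBD (aa 234–505, E. coli BL21 DE3 with GroEL/ES, IMAC plus gel filtration) in 25 mM HEPES pH 7.5, 150 mM KF, 5 mM DTT, 10% glycerol, 1% DMSO. 31 injections (1.0 then 2.5 µL), 300 s apart, 75 rpm; buffer control.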

For assay [2], the target named is T1, Peroxisome proliferator-activated receptor gamma. Kind of assay: Agonist activity at PPARy in human HepG2 cells transfected with human PPRE incubated for 14 to 16 hrs using pre-irradiated compound by firefly luciferase reporter gene assay. The format is cell-based. An outline of the steps: (§3)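 HepG2 cells on collagen-coated wells, transfected (Lipofectamine 3000) with PPRE1-pGL3 (human full-length PPRE driving firefly luciferase) plus pRL-SV40; endogenous PPARγ/RXR, no overexpression. Compound in Opti-MEM, 0.1% DMSO, 14–16 h; cis state held by 75 ms 370 nm pulses every 15 s. Firefly/Renilla normalised, fold activation over DMSO control; rosiglitazone reference.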
For orientation: Reporter assays use an easily measured gene product as a stand-in for the process of interest.

Assay [3] has as its target T2, Peroxisome proliferator-activated receptor gamma (Homo sapiens) (UniProt P37231).
T2 sequence (whole entry): T1 sequence (P37231 whole entry)
Kind of assay: Agonist activity at PPARy in human HepG2 cells transfected with human PPRE incubated for 14 to 16 hrs using pre-irradiated compound by firefly luciferase reporter gene assay relative to control. In kind it is cell-based. As to conditions: filed as agonist, time hrs 14-16. An outline of the steps: as §3

The target of assay [4] is T1, Peroxisome proliferator-activated receptor gamma. Kind of assay: Agonist activity at PPARgamma (unknown origin) expressed in HEK293T cells incubated for 14 to 16 hrs under irradiation by hybrid Gal4 reporter gene assay. In kind it is cell-based.
Assay [5] addresses T3, Peroxisome proliferator-activated receptor alpha (Homo sapiens) (UniProt Q07869).
T3 sequence (whole entry): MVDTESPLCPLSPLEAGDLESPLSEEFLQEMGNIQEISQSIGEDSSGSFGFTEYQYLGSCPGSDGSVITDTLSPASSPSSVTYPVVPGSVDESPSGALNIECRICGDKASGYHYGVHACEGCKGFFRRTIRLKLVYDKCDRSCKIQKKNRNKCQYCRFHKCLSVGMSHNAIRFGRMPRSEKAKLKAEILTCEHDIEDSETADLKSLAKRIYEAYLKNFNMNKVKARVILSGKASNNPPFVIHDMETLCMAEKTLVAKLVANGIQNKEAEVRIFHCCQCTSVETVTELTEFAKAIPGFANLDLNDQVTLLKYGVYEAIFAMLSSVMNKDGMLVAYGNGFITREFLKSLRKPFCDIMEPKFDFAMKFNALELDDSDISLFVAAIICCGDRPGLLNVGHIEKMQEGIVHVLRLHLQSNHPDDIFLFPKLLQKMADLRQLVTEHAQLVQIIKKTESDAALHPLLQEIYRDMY
Kind of assay: Agonist activity at PPARalpha (unknown origin) expressed in HEK293T cells at 10 uM incubated for 14 to 16 hrs under irradiation by hybrid Gal4 reporter gene assay. As to conditions: time hrs 14-16. In kind it is cell-based. Put shortly: (§4)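 HEK293T cells transfected (Lipofectamine LTX) with Gal4 fusion of human PPARα or PPARδ hinge region + LBD, pFR-Luc reporter and pRL-SV40; compound added in Opti-MEM with 0.1% DMSO 5 h post-transfection, 14–16 h incubation. Dual-Glo luciferase; firefly/Renilla ratio gives RLU, fold activation vs DMSO control. Duplicates, ≥2 independent repeats.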

Assay [6] addresses T4, Peroxisome proliferator-activated receptor delta (Homo sapiens) (UniProt Q03181).
T4 sequence (whole entry): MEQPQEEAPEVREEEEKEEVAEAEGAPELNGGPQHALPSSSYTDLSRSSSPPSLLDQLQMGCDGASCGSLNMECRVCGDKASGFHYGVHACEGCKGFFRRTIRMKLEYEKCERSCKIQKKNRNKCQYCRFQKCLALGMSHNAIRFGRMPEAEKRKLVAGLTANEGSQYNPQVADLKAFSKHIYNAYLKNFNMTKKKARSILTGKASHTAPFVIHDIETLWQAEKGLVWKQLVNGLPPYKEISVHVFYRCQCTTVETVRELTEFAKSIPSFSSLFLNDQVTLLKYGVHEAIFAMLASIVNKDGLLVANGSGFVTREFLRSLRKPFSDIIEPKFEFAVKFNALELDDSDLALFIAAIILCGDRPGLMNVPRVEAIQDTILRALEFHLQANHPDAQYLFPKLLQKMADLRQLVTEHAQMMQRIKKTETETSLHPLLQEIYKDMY
Kind of assay: Agonist activity at PPARdelta (unknown origin) expressed in HEK293T cells at 10 uM incubated for 14 to 16 hrs under irradiation by hybrid Gal4 reporter gene assay. As to conditions: time hrs 14-16. In kind it is cell-based. An outline of the steps: as §4

Assay [7] addresses T2, Peroxisome proliferator-activated receptor gamma (Homo sapiens). Kind of assay: Agonist activity at PPARgamma (unknown origin) expressed in HEK293T cells at 10 uM incubated for 14 to 16 hrs under irradiation by hybrid Gal4 reporter gene assay. In kind it is cell-based. As to conditions: time hrs 14-16. An outline of the steps:
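Gal4 hybrid reporter: HEK293T cells transiently co-transfected with Gal4–human PPARγ hinge+LBD fusion, Gal4-responsive firefly luciferase reporter and Renilla normalisation plasmid. Compound added 5 h post-transfection in Opti-MEM, 0.1% DMSO final; 14–16 h incubation. Dual-Glo read-out, firefly/Renilla ratio, fold over DMSO control. Technical duplicates, at least two independent repeats.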

The target is the same in assay [8]. The description is as §1. Put shortly:
as §2

For assay [9] the target is unchanged. Kind of assay: Agonist activity at PPARy in human HepG2 cells transfected with human PPRE at 10 uM incubated for 14 to 16 hrs using pre-irradiated compound by firefly luciferase reporter gene assay. The format is cell-based. As to conditions: filed as agonist, time hrs 14-16. Put shortly: as §3

With `Cc1ccccc1-c1ccc(/N=N\c2ccc(CC3SC(=O)NC3=O)cc2)cc1` (centres undefined), in assay [1], the negative-log Kd (pKd) was 5.03. Further, the pEC50 in assay [2] was 6.05; in assay [4], 5.19. The molecule further gave a fold change (FC) in assay [3] of 2.4. `O=C1NC(=O)C(Cc2ccc(/N=N/c3ccc(C(F)(F)F)cc3)cc2)S1` (centres undefined): in [4], the negative-log EC50 (pEC50) was 5.66. As to `O=C1NC(=O)C(Cc2ccc(/N=N\c3ccccc3)cc2)S1` (centres undefined), the pEC50 in assay [4] is 5.20. Against the preceding molecule, the pEC50 is 0.46 log units lower. In turn, `O=C1NC(=O)C(Cc2ccc(/N=N/c3ccc(Cl)cc3)cc2)S1` (centres undefined) showed a pEC50 in assay [4] of 5.54. Still for that read-out and setting: under `O=C1NC(=O)C(Cc2ccc(/N=N\c3ccc(C(F)(F)F)cc3)cc2)S1` (centres undefined) stands 5.19. Turning to `O=C1NC(=S)NC(=O)C1=Cc1ccc(/N=N/c2ccccc2)cc1`, the result in assay [5], in assay [6] and in assay [7] was inactive.

As for `O=C1NC(=O)C(Cc2ccc(/N=N\c3ccc(Cl)cc3)cc2)S1` (centres undefined), the negative logarithm of the EC50 (pEC50) in assay [4] was 5.15. In the case of `Cc1ccccc1-c1ccc(/N=N/c2ccc(CC3SC(=O)NC3=O)cc2)cc1` (centres undefined), the result in assay [8] was inactive. In addition, the outcome in assay [9] was Active. This molecule had a pEC50 in assay [4] of 5.55. Turning to `O=C(c1ccccc1)c1ccccc1N[C@@H](Cc1ccc(/N=N/c2ccccc2)cc1)C(=O)O`, the result in assay [5] and in assay [6] was inactive. Consider `O=C1NC(=O)C(Cc2ccc(/N=N/c3ccccc3)cc2)S1` (centres undefined), for which the result in assay [6] was inactive. For the same molecule, the pEC50 in [4] was 5.66.
